The record followed here is ChEMBL document CHEMBL4376814, “Novel cyclin-dependent kinase 9 (CDK9) inhibitor with suppression of cancer stemness activity against non-small-cell lung cancer” (Eur J Med Chem, 2019).

Activity calls are given as the source filed them.

For orientation: inhibition means the drop in the measured response relative to a control, in per cent. In general, half-life refers to the time needed for the level to fall by half in the phase considered.

Data set [1] deals with T1, CDK4/Cyclin D3 (Homo sapiens) (UniProt P11802+P30281). Put plainly: Inhibition of recombinant full-length human CDK4/cyclinD3 at 1 uM using Rb fragment as substrate measured after 40 mins in presence of [gamma33P]ATP by scintillation counting method relative to control. Format: protein-complex assay. In short, it runs like this: (§1)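 Percent inhibition of kinase activity at a single compound concentration, measured by the outsourced Eurofins KinaseProfiler panel. Values are the mean of two independent experiments.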

Data set [2] addresses T1, CDK4/Cyclin D3 (Homo sapiens). Nature of the data set: Inhibition of recombinant full-length human CDK4/cyclinD3 at 500 nM using Rb fragment as substrate measured after 40 mins in presence of [gamma33P]ATP by scintillation counting method relative to control. Format: protein-complex assay. In short, it runs like this: as §1
For data set [3], the system named is NCI-H1299. Put plainly: Induction of apoptosis in human H1299 cells assessed as early apoptotic cells at 1 uM after 48 hrs by AnnexinV-FITC/PI staining-based flow cytometric analysis (reference value: 0.248%). Format: functional. (In general: In flow cytometry, cells or beads pass a laser one at a time.)
In data set [4] the test system is A549. Put plainly: Induction of apoptosis in human A549 cells assessed as decrease in Bcl-2 protein expression at 0.25 to 1 uM after 24 hrs by Western blot analysis. Type of data set: functional, cell-based. The gist of the method:
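A549 or H1299 cells exposed to the indicated concentrations for 24 h. Protein extracts then immunoblotted for apoptosis-pathway proteins (Bcl2, Bim, cleaved caspase 3).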

The nature of data set [5]: Half life in human liver microsomes at 2 uM in presence of NADPH measured up to 1 hr by HPLC analysis. Type of data set: ADME, Microsome. In short, it runs like this:
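Compound at 2 μM incubated at 37 °C with liver microsomes (1 mg/mL), 3 mM MgCl2 and 0.1 M phosphate buffer pH 7.4; 5 min preincubation, then started with 3 mM NADPH. Aliquots (n = 3) at 0, 10, 20, 30, 45, 60 min quenched with ice-cold acetonitrile, centrifuged, supernatant by HPLC. t1/2 from linear-regression kinetic constant k.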
(In general: Liver microsomes are a subcellular fraction often used to study metabolism.)

Data set [6] relates to NCI-H1299. Nature of the data set: Antitumour activity against human H1299 cells xenografted in Balb/c mouse assessed as inhibition of tumour growth at 20 mg/kg, po administered for 21 days by digital caliper method relative to control. Type of data set: functional. The conditions noted are these: 504 h, read-out: TGI. The gist of the method: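 Female nude mice, 6-8 weeks old, injected subcutaneously with 1×10^6 H1299 cells (100 µL of a 1×10^7/mL suspension in serum-free medium). At 100-120 mm3, randomized into groups of 5. Dosed orally each day for 21 days with drug dissolved in DMSO, or with vehicle. Caliper measurements and body weight taken every other day. Volume = short²×long×0.5. Growth inhibition based on change in volume relative to vehicle. Tumours weighed at the end.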
A general note: Xenograft models place foreign cells or tissue in a host animal.

The target in data set [7] is T2, Cyclin-dependent kinase 5/CDK5 activator 1 (Homo sapiens) (UniProt Q00535+Q15078). Nature of the data set: Inhibition of recombinant full-length human CDK5/p25 at 1 uM using Histone H1 as substrate measured after 40 mins in presence of [gamma33P]ATP by scintillation counting method relative to control. Type of data set: protein-complex assay.
Data set [8] concerns the target T2, Cyclin-dependent kinase 5/CDK5 activator 1 (Homo sapiens). Put plainly: Inhibition of recombinant full-length human CDK5/p35 at 1 uM using Histone H1 as substrate measured after 40 mins in presence of [gamma33P]ATP by scintillation counting method relative to control. Format: protein-complex assay.
For data set [9], the target named is Dual specificity protein kinase CLK2 (Homo sapiens) (UniProt P49760). Nature of the data set: Inhibition of recombinant human CLK2 (138 to end residues) at 1 uM using YRRAAVPPSPSLSRHSSPHQS(p) EDEEE as substrate measured after 40 mins in presence of [gamma33P]ATP by scintillation counting method relative to control. In short, it runs like this: (§2)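 Single-point inhibition at 1 µM was measured in the Eurofins KinaseProfiler panel. Values are the mean of two independent experiments.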

For data set [10], the target named is Protein kinase C beta type (Homo sapiens) (UniProt P05771). Put plainly: Inhibition of recombinant human PKCbeta2 (2 to end residues) at 1 uM using histone H1 as substrate measured after 40 mins in presence of [gamma33P]ATP by scintillation counting method relative to control.
For data set [11], the target named is Protein kinase C epsilon type (Homo sapiens) (UniProt Q02156). Put plainly: Inhibition of recombinant human PKCepsilon (2 to end residues) at 1 uM using ERMRPRKRQGSVRRRV as substrate measured after 40 mins in presence of [gamma33P]ATP by scintillation counting method relative to control.
Data set [12] has as its target Ephrin type-A receptor 4 (Homo sapiens) (UniProt P54764). Nature of the data set: Inhibition of recombinant human EphA4 (601 to 892 residues) at 1 uM using poly(Glu, Tyr) 4:1 as substrate measured after 40 mins in presence of [gamma33P]ATP by scintillation counting method relative to control. In short, it runs like this: as §2
Data set [13] deals with Serine/threonine-protein kinase N1 (Homo sapiens), Q16512 [V901I]. Nature of the data set: Inhibition of human PRK1 V901I mutant (498 to end residues) at 1 uM using KKLNRTLSFAEPG as substrate measured after 40 mins in presence of [gamma33P]ATP by scintillation counting method relative to control. The gist of the method: as §1
The target in data set [14] is Tyrosine-protein kinase FRK (Homo sapiens) (UniProt P42685). Nature of the data set: Inhibition of human PTK5 (218 to end residues) at 1 uM using GGEEEEYFELVKKKK as substrate measured after 40 mins in presence of [gamma33P]ATP by scintillation counting method relative to control. The gist of the method:
as §1

Data set [15] deals with Ribosomal protein S6 kinase alpha-2 (Homo sapiens) (UniProt Q15349). Put plainly: Inhibition of human Rsk2 (2 to end residues) at 1 uM using KKKNRTLSVA as substrate measured after 40 mins in presence of [gamma33P]ATP by scintillation counting method relative to control. The gist of the method: as §1
For data set [16], the system named is Glycogen synthase kinase-3 alpha (Homo sapiens), P49840 [UNDEFINED MUTATION]. Nature of the data set: Inhibition of recombinant full-length human GSK3alpha (2 to end residues) S449A mutant at 1 uM using phospho GS2 peptide as substrate measured after 40 mins in presence of [gamma33P]ATP by scintillation counting method relative to control.
Data set [17] has as its target Serine/threonine-protein kinase PLK2 (Homo sapiens) (UniProt Q9NYY3). Put plainly: Inhibition of human Snk (65 to 409 residues) at 1 uM using casein as substrate measured after 40 mins in presence of [gamma33P]ATP by scintillation counting method relative to control. In short, it runs like this: as §1
Data set [18] addresses Proto-oncogene tyrosine-protein kinase Src (Homo sapiens) (UniProt P12931). Put plainly: Inhibition of human Src (1 to 530 residues) at 1 uM using GGEEEEYFELVKKKK as substrate measured after 40 mins in presence of [gamma33P]ATP by scintillation counting method relative to control. The gist of the method: as §1
The target in data set [19] is Tyrosine-protein kinase TXK (Homo sapiens) (UniProt P42681). Put plainly: Inhibition of human Txk (256 to end residues) at 1 uM using GEEPLYWSFPAKKK as substrate measured after 40 mins in presence of [gamma33P]ATP by scintillation counting method relative to control. In short, it runs like this:
as §1

Data set [20] addresses Wee1-like protein kinase 2 (Homo sapiens) (UniProt P0C1S8). Put plainly: Inhibition of recombinant full-length human Wee1B at 1 uM using LSNLYHQGKFLQTFCGSPLYRRR as substrate measured after 120 mins in presence of [gamma33P]ATP by scintillation counting method relative to control.

T2 sequence (Q00535 whole entry): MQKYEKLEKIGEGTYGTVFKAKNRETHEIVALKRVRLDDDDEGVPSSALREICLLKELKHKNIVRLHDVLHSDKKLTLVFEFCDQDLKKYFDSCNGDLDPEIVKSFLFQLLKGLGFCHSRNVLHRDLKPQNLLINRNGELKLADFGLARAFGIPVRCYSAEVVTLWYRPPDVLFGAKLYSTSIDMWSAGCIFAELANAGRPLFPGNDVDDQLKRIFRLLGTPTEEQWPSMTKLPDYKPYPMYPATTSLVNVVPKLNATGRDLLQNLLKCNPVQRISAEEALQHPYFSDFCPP
T2 sequence (Q15078 99-307 partner limits assumed): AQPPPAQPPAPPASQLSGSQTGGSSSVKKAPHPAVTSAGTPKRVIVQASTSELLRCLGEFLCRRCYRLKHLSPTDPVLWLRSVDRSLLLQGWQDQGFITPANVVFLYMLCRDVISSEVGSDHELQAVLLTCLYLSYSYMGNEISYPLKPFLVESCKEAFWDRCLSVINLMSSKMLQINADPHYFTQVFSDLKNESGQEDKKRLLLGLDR
Ribosomal protein S6 kinase alpha-2 (Homo sapiens), sequence (Q15349 whole entry): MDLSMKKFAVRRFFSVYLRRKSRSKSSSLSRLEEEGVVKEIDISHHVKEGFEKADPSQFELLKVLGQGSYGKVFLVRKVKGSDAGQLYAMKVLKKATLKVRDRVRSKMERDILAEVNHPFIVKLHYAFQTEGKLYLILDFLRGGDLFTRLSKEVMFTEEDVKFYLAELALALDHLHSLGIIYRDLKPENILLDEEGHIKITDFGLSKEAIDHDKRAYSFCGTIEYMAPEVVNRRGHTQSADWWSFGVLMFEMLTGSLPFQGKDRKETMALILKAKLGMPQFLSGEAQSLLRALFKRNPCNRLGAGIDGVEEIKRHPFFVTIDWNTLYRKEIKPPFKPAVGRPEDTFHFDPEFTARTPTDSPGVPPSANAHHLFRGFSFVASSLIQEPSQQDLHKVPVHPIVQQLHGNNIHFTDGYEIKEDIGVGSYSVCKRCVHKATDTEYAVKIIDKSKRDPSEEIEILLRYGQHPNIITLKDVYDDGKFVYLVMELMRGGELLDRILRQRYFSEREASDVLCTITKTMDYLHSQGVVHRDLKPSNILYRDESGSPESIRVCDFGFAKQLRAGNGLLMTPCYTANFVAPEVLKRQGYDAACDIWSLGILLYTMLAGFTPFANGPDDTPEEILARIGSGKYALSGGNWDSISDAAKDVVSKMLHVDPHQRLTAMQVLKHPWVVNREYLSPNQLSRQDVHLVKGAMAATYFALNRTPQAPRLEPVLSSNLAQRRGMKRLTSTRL
Tyrosine-protein kinase TXK (Homo sapiens), sequence (P42681 whole entry): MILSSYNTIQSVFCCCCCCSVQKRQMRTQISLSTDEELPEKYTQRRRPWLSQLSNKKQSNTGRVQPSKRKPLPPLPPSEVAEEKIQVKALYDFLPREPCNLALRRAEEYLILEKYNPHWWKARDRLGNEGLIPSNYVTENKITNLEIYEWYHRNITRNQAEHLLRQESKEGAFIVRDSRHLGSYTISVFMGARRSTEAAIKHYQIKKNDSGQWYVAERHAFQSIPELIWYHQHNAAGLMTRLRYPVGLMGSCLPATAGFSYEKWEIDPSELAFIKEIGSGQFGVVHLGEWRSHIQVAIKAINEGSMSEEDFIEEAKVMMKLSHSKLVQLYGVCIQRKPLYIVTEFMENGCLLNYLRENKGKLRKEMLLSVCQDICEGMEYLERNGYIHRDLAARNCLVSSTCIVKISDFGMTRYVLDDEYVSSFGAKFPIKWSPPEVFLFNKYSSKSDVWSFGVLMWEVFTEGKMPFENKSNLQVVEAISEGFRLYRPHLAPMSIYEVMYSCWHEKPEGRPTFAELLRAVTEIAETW
Ephrin type-A receptor 4 (Homo sapiens), sequence (P54764 whole entry, the tested form may be a part): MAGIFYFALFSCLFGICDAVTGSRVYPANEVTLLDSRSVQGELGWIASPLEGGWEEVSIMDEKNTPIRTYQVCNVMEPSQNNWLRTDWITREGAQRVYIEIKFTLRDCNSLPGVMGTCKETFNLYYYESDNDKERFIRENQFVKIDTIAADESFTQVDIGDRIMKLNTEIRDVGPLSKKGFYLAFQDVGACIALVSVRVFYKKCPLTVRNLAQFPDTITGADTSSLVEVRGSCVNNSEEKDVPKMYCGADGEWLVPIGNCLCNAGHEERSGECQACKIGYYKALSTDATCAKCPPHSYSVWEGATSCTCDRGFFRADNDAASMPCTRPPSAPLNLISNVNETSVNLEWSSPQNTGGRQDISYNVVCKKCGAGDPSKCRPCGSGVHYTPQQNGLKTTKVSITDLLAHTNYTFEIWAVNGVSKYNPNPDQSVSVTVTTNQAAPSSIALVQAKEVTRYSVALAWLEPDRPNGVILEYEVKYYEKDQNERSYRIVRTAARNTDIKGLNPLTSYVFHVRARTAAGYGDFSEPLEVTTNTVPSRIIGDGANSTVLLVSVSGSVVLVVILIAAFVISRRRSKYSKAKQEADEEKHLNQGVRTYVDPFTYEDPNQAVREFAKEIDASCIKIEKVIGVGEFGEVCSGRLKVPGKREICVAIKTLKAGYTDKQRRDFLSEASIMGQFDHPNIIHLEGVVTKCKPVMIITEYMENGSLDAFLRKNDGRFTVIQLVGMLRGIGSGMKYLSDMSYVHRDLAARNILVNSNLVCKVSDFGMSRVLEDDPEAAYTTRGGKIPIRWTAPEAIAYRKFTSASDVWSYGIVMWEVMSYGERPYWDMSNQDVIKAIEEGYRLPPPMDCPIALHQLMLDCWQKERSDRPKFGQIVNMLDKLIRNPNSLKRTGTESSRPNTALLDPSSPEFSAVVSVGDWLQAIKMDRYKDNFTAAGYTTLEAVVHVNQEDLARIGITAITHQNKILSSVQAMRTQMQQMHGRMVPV
Proto-oncogene tyrosine-protein kinase Src (Homo sapiens), sequence (P12931 2-536 limits assumed): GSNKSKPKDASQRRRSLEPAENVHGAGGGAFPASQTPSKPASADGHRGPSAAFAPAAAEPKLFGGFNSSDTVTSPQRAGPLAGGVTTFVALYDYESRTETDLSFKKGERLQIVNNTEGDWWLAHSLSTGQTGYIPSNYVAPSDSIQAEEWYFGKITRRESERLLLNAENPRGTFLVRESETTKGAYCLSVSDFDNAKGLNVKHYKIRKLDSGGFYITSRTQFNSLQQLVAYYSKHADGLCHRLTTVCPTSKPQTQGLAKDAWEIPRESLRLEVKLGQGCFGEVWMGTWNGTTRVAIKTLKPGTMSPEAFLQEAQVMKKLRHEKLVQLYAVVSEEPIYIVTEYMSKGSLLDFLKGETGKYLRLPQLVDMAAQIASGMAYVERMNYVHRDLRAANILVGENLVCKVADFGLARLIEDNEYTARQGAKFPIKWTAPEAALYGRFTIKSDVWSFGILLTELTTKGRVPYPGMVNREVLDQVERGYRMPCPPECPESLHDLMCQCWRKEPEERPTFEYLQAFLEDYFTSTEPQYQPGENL
Glycogen synthase kinase-3 alpha (Homo sapiens), P49840 [UNDEFINED MUTATION], sequence (P49840 whole entry, looked up, stated change not applied, the tested form may be a part): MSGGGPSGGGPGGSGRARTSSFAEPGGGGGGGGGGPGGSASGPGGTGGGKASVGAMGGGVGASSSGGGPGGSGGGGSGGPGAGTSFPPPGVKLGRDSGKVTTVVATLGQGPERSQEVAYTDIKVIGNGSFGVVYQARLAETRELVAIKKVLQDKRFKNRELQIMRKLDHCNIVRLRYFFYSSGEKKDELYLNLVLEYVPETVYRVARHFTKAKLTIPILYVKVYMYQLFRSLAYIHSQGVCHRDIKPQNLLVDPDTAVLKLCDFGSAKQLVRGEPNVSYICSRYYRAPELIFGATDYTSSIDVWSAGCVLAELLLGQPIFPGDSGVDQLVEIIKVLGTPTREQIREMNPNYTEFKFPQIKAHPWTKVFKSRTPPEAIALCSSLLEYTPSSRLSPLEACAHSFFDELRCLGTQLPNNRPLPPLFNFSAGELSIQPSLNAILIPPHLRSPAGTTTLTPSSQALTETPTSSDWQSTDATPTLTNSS
Dual specificity protein kinase CLK2 (Homo sapiens), sequence (P49760 whole entry, looked up): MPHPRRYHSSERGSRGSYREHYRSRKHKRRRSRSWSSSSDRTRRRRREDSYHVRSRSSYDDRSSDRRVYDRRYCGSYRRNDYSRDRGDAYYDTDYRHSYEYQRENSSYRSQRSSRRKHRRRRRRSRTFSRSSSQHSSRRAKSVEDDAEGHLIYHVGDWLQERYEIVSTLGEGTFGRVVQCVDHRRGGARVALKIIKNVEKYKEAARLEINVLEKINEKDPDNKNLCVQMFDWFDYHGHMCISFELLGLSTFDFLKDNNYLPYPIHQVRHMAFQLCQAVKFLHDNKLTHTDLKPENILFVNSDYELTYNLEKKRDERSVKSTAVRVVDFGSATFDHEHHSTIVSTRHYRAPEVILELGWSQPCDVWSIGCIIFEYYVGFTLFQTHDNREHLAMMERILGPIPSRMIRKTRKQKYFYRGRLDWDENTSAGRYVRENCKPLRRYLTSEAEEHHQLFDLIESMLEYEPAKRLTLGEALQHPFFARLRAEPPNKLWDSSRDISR
Protein kinase C beta type (Homo sapiens), sequence (P05771 2-671 limits assumed): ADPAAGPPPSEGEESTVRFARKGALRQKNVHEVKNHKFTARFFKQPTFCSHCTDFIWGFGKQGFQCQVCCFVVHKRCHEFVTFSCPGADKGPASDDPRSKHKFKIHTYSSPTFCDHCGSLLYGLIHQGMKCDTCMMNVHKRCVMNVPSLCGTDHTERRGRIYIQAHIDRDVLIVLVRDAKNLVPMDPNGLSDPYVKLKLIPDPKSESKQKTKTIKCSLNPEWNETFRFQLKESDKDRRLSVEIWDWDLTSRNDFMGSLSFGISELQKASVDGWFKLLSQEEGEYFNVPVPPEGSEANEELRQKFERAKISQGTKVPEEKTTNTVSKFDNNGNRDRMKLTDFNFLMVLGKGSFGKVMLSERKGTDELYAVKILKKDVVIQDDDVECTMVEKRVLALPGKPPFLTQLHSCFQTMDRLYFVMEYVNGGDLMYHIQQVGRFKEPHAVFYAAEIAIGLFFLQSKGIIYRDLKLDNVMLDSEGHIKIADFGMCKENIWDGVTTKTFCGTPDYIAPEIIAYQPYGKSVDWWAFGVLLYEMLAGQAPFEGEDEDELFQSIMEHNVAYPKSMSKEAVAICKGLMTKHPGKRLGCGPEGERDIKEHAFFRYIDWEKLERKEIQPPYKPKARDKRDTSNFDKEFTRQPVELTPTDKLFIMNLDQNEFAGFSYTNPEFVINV

As to `CN(C)C(=O)c1cc2cnc(Nc3ccc(NC(=O)CCCCCCCN=C=S)cc3)nc2n1C1CCCC1`, the inhibition in data set [1] was found to be 87%; in data set [2], 75%; in data set [7] it was 63%; in data set [8] it was 59%; in data set [9], 12%; in data set [10], 72%. Also, the inhibition in [11] is -3%; in [12] it was 1%; in data set [13], 3%; in [14], 15%; in data set [15], 19%; in [16], 17%. Besides, the inhibition was 4% in data set [17], 36% in data set [18], 81% in data set [19] and -1% in data set [20]. The Activity in data set [3] is 2.28%. For the same compound, the outcome in data set [4] was Active. In [5], the half-life at 2 µM came out at 33 min. Besides, the inhibition in vivo at 20 mg/kg in [6] was 62%.
